# Experimental data reported in PubChem BioAssay.
# Activity calls are given as the source filed them.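 The calls were made as follows, unless noted: active = a full or partial loss of lipid-probe fluorescence in the fish gall bladder, intestine or both, judged by eye; inactive = no fluorescence loss, or compound toxic to the fish.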
# Tests used:
# [1] = inhibitors of TNFa-induced NFkB p65 translocation, primary screen, imaging, HUVEC, MLSMR starter and 10KST1 sets (AID 438;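 active = inhibition above 20% together with a positive visual image hit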;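 also: compound added about 3h40 before a 20 min TNFalpha stimulation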;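 as to inhibition: signal is the nuclear over cytoplasmic p65 intensity ratio per well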); settings: HUVEC TNFa-induced p65 nuclear translocation; cell count: measured here: nuclei count (cytotoxicity indicator), at 2.08 µM; inhibition: at 2 µM, stronger effect = higher value, 0% TNFa-plus-vehicle, 100% no-TNFa wells
# [2] = inhibitors of E-selectin induction by TNFa, primary screen, imaging, HUVEC, immunofluorescence, MLSMR starter and 10KST1 sets (AID 487;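 active = visually confirmed hit in the image check and inhibition above 20%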;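 as to inhibition: signal is fraction of cell area covered by stained E-selectin grains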;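 as to nuclei count: 100% = median nuclei count of all wells on the same plate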); settings: HUVEC TNFalpha-induced E-selectin immunofluorescence imaging, at 2 µM; inhibition: stronger effect = higher value; nuclei count: measured here: cell number, toxicity
# [3] = DUSP6 inhibitors restoring Erk phosphorylation by chemical complementation, primary imaging in DUSP6-transfected HeLa (AID 609;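 active = compounds giving at least 50% inhibition in the cell-based MKP-3 phosphatase rescue imaging test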;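 as to inhibition: phospho-Erk level distribution per well compared with pooled transfected vehicle control wells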); settings: HeLa MKP-3 transfected, phospho-Erk imaging KS statistic, at 10 µM, cells stimulated with TPA for 15 min
# [4] = target: Dual specificity protein phosphatase 6 (Homo sapiens) (UniProt Q16828); test: as above; settings: HeLa MKP-3 transfected, phospho-Erk imaging KS statistic; at 10 µM; stronger effect = higher value; cells stimulated with TPA for 15 min
# Chain of Dual specificity protein phosphatase 6 (Homo sapiens) (Q16828 whole entry, looked up): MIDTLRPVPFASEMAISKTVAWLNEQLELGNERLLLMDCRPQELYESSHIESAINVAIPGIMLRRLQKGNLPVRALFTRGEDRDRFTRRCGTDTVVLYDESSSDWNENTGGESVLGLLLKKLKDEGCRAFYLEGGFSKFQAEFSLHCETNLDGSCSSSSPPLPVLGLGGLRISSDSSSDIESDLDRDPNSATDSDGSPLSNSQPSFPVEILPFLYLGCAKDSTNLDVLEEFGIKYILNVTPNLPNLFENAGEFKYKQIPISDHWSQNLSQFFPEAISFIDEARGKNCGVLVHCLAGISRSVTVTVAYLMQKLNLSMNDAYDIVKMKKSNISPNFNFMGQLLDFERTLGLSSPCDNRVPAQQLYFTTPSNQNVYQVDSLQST
# [5] = target: Voltage-gated potassium channel subunit beta-2 (Rattus norvegicus) (UniProt P62483); test: KvBeta enzyme negative modulators, primary screen, biochemical, NADPH fluorescence (AID 622;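 active = fluorescence slope higher than the sample average by over 3 SD, cut at about -0.22 in these data, passing the limit was not always enough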;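 also: slope of raw intensity against log time taken from 70 to 1610 s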); settings: recombinant KvBeta, 4-cyanobenzaldehyde reduction, at 10 µM, stronger effect = higher value
# Chain of Voltage-gated potassium channel subunit beta-2 (Rattus norvegicus) (P62483 whole entry, looked up): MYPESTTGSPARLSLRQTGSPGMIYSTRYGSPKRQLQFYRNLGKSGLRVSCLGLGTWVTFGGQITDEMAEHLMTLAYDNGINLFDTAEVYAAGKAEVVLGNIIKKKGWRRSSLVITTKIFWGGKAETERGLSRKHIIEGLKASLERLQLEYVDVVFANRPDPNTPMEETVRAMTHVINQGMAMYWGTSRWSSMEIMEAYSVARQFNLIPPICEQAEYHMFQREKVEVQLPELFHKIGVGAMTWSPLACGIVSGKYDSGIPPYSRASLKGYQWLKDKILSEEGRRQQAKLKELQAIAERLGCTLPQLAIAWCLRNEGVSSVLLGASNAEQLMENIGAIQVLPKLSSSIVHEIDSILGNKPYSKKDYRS
# [6] = target: Voltage-gated potassium channel subunit beta-2 (Rattus norvegicus) (UniProt P62483); test: KvBeta positive modulators, primary screen, biochemical, NADPH fluorescence (AID 623;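 active = NADPH fluorescence slope more negative than the mean of all samples by about 3 SD, 99.7% confidence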;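 also: fluorescence intensity change per second fitted from 20 to 320 s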); settings: Recombinant KvBeta, NADPH fluorescence decrease slope, 10 min; at 10 µM; stronger effect = lower value
# [7] = target: Alpha-2C adrenergic receptor (Homo sapiens) (UniProt P18825); test: modulators of alpha2C/GIRK thallium flux, primary screen, cell-based, HEK293 alpha2C/GIRK1/2 (AID 624;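 active = fluorescence slope after compound addition differing from the mean of all screened samples at 99.7% confidence, in either direction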;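 also: slope of fluorescence ratio to pre-addition baseline per second over 15 to 24 s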); settings: thallium flux BTC fluorescence, at 10 µM, actives lie on both sides
# Chain of Alpha-2C adrenergic receptor (Homo sapiens) (P18825 whole entry, looked up): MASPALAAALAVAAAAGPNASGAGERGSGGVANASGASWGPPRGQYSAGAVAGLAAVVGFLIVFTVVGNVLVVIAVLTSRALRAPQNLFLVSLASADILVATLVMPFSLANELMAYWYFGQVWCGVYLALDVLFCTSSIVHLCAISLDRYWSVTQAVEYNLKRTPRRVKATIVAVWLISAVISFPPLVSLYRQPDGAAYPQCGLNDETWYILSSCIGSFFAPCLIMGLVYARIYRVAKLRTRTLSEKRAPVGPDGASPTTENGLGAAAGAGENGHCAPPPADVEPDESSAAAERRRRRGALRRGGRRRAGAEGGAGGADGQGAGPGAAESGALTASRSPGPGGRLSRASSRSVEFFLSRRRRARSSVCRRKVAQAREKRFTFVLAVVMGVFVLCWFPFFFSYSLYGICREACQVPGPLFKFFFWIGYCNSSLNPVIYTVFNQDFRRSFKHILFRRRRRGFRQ
# [8] = inhibitors of larval lipid processing in zebrafish, primary screen, whole organism, PED6 fluorescence, gall bladder and intestine (AID 686); settings: Zebrafish larvae PED6 lipid processing, fluorescence scoring; screened at 20 µM (by protocol);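 also: larvae 5 to 7 days old with five fish per well; signal comes from phospholipase A2 cleavage of quenched PED6 carried via bile; overnight exposure to compound and PED6 before scoring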
# Summary of the method: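 Doses: 20 µM single dose. Test system: live zebrafish larvae aged 5-7 days, whole organism. Quantity: five larvae per well. Measured by: By-eye fluorescence microscopy. Reagent: ingested quenched lipid PED6 at 100 nM. Read-out: visual per-well fluorescence inhibition score. Times: overnight exposure of larvae to compound plus PED6.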
# [9] = inhibitors of Chlamydomonas gravitaxis, primary screen, whole organism, Chlamydomonas reinhardtii, WT vs cilia-less mutant, absorbance, 96-well (AID 463189;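 active = inhibition at or above 50% relative to wild type and mutant plate controls; inactive = inhibition below 50%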;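 also: 0% = wild type cc124 cells in DMSO and 100% = ciliumless bld1 mutant cells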); settings: OD600 absorbance, 2 days, at 10 µM, stronger effect = higher value
# [10] = measured here: cell density z-score
# [11] = measured here: nuclear c-Myc green intensity z-score
# [12] = measured here: nuclear pErk red intensity z-score, stronger effect = higher value
Compound,cell count [1],inhibition [1],inhibition [2],nuclei count [2] [%],"z-score [3, 10]","z-score [3, 11]","z-score [3, 12]",inhibition [4],fluorescence slope [5],NADPH fluorescence slope [6],slope [7],outcome [8],inhibition [9]
NC(=O)CSc1c[nH]c2ccccc12,640,-5.5% (inactive),73.3% (inactive),169,-1.08,0.978,-1.28,17% (inactive),-0.497 (inactive),-4.9e-05 (inactive),0.00438 (inactive),inactive,31.3% (inactive)
CSc1nc2sc3c(c2c(=O)[nH]1)CCC(C)C3 (stereo unspecified),503,-19.4% (inactive),-109% (inactive),191,-1.18,2.07,-0.579,20.2% (inactive),-0.364 (inactive),1.3e-05 (inactive),0.00953 (active),inactive,3.37% (inactive)
c1ccc(-c2nnc3n2N=C(c2ccc4c(c2)OCO4)CS3)nc1,626,-5% (inactive),-177% (inactive),144,0.439,0.912,0.545,-11.5% (inactive),-0.406 (inactive),-0.000131 (inactive),0.00609 (inactive),inactive,-7.21% (inactive)
Cn1c(SCC(=O)NCc2ccccc2)nc2ccccc21,325,1.6% (inactive),-60.9% (inactive),79.7,0.441,2.21,-0.441,3.66% (inactive),-0.364 (inactive),-2.1e-05 (inactive),0.00569 (inactive),inactive; toxic,26.1% (inactive)
CCNc1nc(NC(C)C)nc(N(C#N)C(C)C(=O)N(C)C)n1 (stereo unspecified),330,-31.8% (inactive),-39.6% (inactive),134,-0.102,-1.64,0.749,-12.3% (inactive),-0.445 (inactive),-0.000124 (inactive),0.00585 (inactive),inactive,19.9% (inactive)
CCOC(=O)c1cc(C)n(-c2ccc(OC)c(OC)c2)c1C,530,-8.1% (inactive),-25.1% (inactive),122,1.68,-2.38,-0.201,5.57% (inactive),-0.516 (inactive),-0.000114 (inactive),0.00418 (inactive),inactive,-0.885% (inactive)
Cc1ccc(CC2CC(=O)N(c3ccc4c(c3)OCCO4)C2=O)cc1 (stereo unspecified),482,-11% (inactive),-17.8% (inactive),129,1.49,-1.24,0.443,15.1% (inactive),-0.513 (inactive),-0.000111 (inactive),0.00446 (inactive),inactive,25.7% (inactive)
Cn1nnnc1SCC(=O)NCC(=O)c1ccccc1,527,-4.5% (inactive),-74.2% (inactive),146,0.246,-1.91,0.111,-7.01% (inactive),-0.527 (inactive),-6.9e-05 (inactive),0.00467 (inactive),inactive,10.2% (inactive)
CCOC(=O)C(NC=O)(NC(C)(C)C)C(=O)OCC,520,-16.1% (inactive),-227% (inactive),188,-0.692,0.27,0.909,-8.95% (inactive),-0.493 (inactive),-5.5e-05 (inactive),0.00503 (inactive),inactive,-1.22% (inactive)
CC(C)C1Cc2c(sc3c2c(=O)n(Cc2ccccc2)c2nncn32)CO1 (stereo unspecified),557,-4.6% (inactive),-2.8% (inactive),115,1.56,0.421,-0.614,9.61% (inactive),-0.481 (inactive),-0.000346 (inactive),0.00509 (inactive),inactive,8.24% (inactive)
Cc1cc(C)nc(NC2=NCC(=O)N2c2ccccc2)n1,599,-3.5% (inactive),-130% (inactive),136,1.19,-0.204,-1.47,3.97% (inactive),-0.493 (inactive),-3.7e-05 (inactive),0.00515 (inactive),inactive,-0.727% (inactive)
COc1cccc(C2C(C#N)=C(N)Oc3cc(C)[nH]c(=O)c32)c1OC (stereo unspecified),508,-31.3% (inactive),-89.8% (inactive),158,-0.315,-0.918,-0.838,-2.47% (inactive),-0.524 (inactive),-4.3e-05 (inactive),0.00584 (inactive),inactive,9.96% (inactive)
CSc1sc(C(=O)O)c2c1C(=O)CCC2,562,-4.6% (inactive),-163% (inactive),186,-0.487,1.05,0.511,5.65% (inactive),-0.486 (inactive),-0.000199 (inactive),0.00495 (inactive),inactive,-9.07% (inactive)
Clc1ccccc1-c1nnc2sc(-c3ccco3)nn12,568,-10.6% (inactive),37.2% (inactive),88.5,-0.391,-0.433,1.6,4.72% (inactive),-0.43 (inactive),-4.6e-05 (inactive),0.00572 (inactive),inactive,85.1% (active)
COc1cc(/C=N/O)ccc1OCc1ccc(C(=O)O)cc1,587,-21.9% (inactive),-51.1% (inactive),154,-1.09,0.882,0.52,-0.608% (inactive),-0.357 (inactive),-5.9e-05 (inactive),0.00492 (inactive),inactive,-7.38% (inactive)
C=CCNC(=O)C(C#N)c1nc2ccccc2nc1N1CCCCCC1 (stereo unspecified),537,-1.4% (inactive),-190% (inactive),178,-1.46,1.13,1.59,15% (inactive),-0.302 (inactive),-1.1e-05 (inactive),-0.000734 (inactive),inactive,10.7% (inactive)
CCc1cc2c(=O)c(-c3cscn3)coc2c(CN(C)C)c1O,517,-8.2% (inactive),-53.3% (inactive),86.5,0.222,-0.434,0.878,1.9e-07% (inactive),-0.0873 (inactive),-2.5e-06 (inactive),0.00409 (inactive),inactive,15.7% (inactive)
CCCCOc1ccc(C2CC(=O)N(C)C2=O)cc1 (stereo unspecified),641,-9.7% (inactive),63.8% (inactive),175,-0.371,-0.965,1.92,7.48% (inactive),-0.516 (inactive),-6.5e-05 (inactive),0.00432 (inactive),inactive,3.29% (inactive)
N#Cc1c(-c2ccccc2Cl)cc(C2CC2)nc1N,577,-16.2% (inactive),-31.3% (inactive),172,0.235,-0.47,0.466,-2.47% (inactive),-0.415 (inactive),-2.4e-05 (inactive),0.00637 (inactive),inactive,-9.3% (inactive)
C=CCOc1nc2c(c(=O)n(Cc3ccc(Cl)c(Cl)c3)c(=O)n2C)n1C,654,0.8% (inactive),-39.8% (inactive),140,1.05,1.15,-1.45,-2.91% (inactive),-0.492 (inactive),-0.000116 (inactive),0.00594 (inactive),inactive,-5.33% (inactive)
COc1ccccc1C(=O)N1CCN(Cc2ccc3c(c2)OCO3)CC1,590,-14.5% (inactive),34.9% (inactive),183,-2.41,2.03,1,-15% (inactive),-0.361 (inactive),-4e-05 (inactive),0.0055 (inactive),inactive,12.2% (inactive)
CC(C)c1cc(NCCN2CCOCC2)n2c(nc3ccccc32)c1C#N,530,-16.7% (inactive),-13.5% (inactive),100,0.71,0.53,-0.442,10.1% (inactive),-0.493 (inactive),-8.7e-06 (inactive),0.00455 (inactive),inactive,-6.96% (inactive)
COc1ccc(N(CN2C(=O)C3C4C=CC(C4)C3C2=O)C(=O)c2ccco2)cc1 (stereo unspecified),541,2.9% (inactive),-74.9% (inactive),117,-1.56,1.43,1.11,1.6e-07% (inactive),-0.58 (inactive),-3.5e-05 (inactive),0.00619 (inactive),inactive,-8.45% (inactive)
CN(C)c1ccc(C2C3C(=O)N(c4ccc(C(=O)O)cc4)C(=O)C3ON2c2ccccc2)cc1 (stereo unspecified),491,-9.3% (inactive),-30.7% (inactive),148,-0.854,-1.46,0.576,-13.3% (inactive),-0.506 (inactive),-3.3e-05 (inactive),0.00498 (inactive),inactive,13% (inactive)
O=C(Nc1ccc2c(c1)OCCO2)c1ccc(Br)o1,587,3.2% (inactive),6.1% (inactive),143,0.114,-1.76,-1.37,-1.75% (inactive),-0.295 (inactive),-8.8e-06 (inactive),0.00481 (inactive),inactive,12.8% (inactive)
CCOc1cc2nc(-c3ccc(OC)c(OC)c3)nc(N3CCOCC3)c2cc1OC,497,-26.2% (inactive),-85% (inactive),151,-0.0989,-1.76,-2.63,20.9% (inactive),-0.455 (inactive),-1.4e-05 (inactive),0.00555 (inactive),inactive; toxic,84.6% (active)
CCN1CC=C2C(C#N)=C(N)C(C#N)(C#N)[C@H](c3cccc(OC)c3OC)[C@H]2C1,560,-11.4% (inactive),26.9% (inactive),113,1.15,1.25,-1.6,-3.95% (inactive),-0.449 (inactive),-6e-06 (inactive),-4.3e-17 (inactive),inactive,-15.5% (inactive)
